# Screening data as filed in PubChem.
# The list is not random: actives were taken first. Their share in the collection is about 1.3%.
# AF4-AF9 inh: inhibitors of AF4 peptide binding to AF9, primary screen, biochemical, AlphaScreen, biotin-AF4 peptide, FLAG-AF9, single point | Protein AF-9 (Homo sapiens), P42568 | inhibition, % at 10 µM | 350,000 compounds, 0.47% hits;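 active = every replicate reaching a set inhibition limit, whatever the replicate mean, cut at about 25% in these data; inconclusive = mean inhibition reaches that limit but some replicates miss it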;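 note: 0% = plate neutral control median and 100% = total signal loss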
# PDI turbidity: inhibitors of human PDI, primary screen, biochemical, turbidity, single point, plate reader; Protein disulfide-isomerase (Homo sapiens), P07237; inhibition, % at 10 µM; PDI insulin aggregation turbidity, A650, 90 min; 350,000 compounds, 0.052% hits;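 active = mean inhibition across replicates of 30% or more, whatever share of single replicates reach that level; inconclusive = mean inhibition below 30% while every single replicate reaches 30%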
# ERp5 block: inhibitors of ERp5-driven insulin aggregation, primary screen, biochemical, turbidity, absorbance 650 nm, single point. 350,000 compounds, 0.05% hits. 90 min. inhibition, % at 9.99 µM. Protein disulfide-isomerase A6 (Homo sapiens), Q15084;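 active = mean replicate inhibition above about 25%, with every replicate also reaching it, limit read from the data, passing the limit was not always enough; inconclusive = only one of those two criteria met; inactive = neither criterion met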
# FN deposition inh: inhibitors of fibronectin matrix deposition, primary screen, AH1F cells, Alexa488-fibronectin fluorescence, plate reader. AH1F fibroblasts, overnight. inhibition, % at 12.6 µM. 350,000 compounds, 0.086% hits. AID 743247, 2014;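 active = mean inhibition across replicates of 30% or more, regardless of how many single replicates reach that level; inconclusive = mean under 30% yet at least half of replicates reach 30%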;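 note: positive control wells lacked labelled fibronectin entirely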
#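 Material: AH1F fibroblast monolayer depositing Alexa488-labelled fibronectin into matrix / Amount: 10000 AH1F cells per well / Signal: fluorescence 485/525 nm / Medium: DMEM, 2% serum / Compound: single dose, pinned / Incubation: 1 h cell adhesion before compound, then overnight fibronectin incubation / Reagent: Alexa488-FN, 24 nM final / Read-out: inhibition of fibronectin deposition signal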
# SIRT5 inh: SIRT5 desuccinylase inhibitors, primary screen, biochemical, fluorescence imaging, single point, set 5 | NAD-dependent protein deacylase sirtuin-5, mitochondrial (Homo sapiens), Q9NXA8 | Purified SirT5, succinyl-peptide AMC, trypsin-coupled fluorescence | inhibition, % at 15 µM | 330,000 compounds, 1.1% hits; in the data active = inhibition above about 15%; inconclusive = no clear call, values can overlap the other calls
# Target sequence (Q9NXA8 whole entry, looked up): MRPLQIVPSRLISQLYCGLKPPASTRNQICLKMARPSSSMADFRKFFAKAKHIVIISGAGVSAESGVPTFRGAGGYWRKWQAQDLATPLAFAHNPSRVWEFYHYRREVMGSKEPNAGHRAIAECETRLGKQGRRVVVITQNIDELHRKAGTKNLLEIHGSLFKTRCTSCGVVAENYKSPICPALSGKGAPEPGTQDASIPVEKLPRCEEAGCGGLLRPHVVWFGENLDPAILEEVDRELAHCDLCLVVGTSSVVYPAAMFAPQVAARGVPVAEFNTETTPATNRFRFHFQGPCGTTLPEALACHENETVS
# Starred values were filed as active, the others as inactive; ? = inconclusive; · = no result given.
SMILES,AF4-AF9 inh,PDI turbidity,ERp5 block,FN deposition inh,SIRT5 inh
C[C@@H]1CN([C@H](C)CO)C(=O)c2cccc(NC(=O)c3nc4ccccc4s3)c2O[C@H]1CN(C)Cc1ccc(C(F)(F)F)cc1,-1,·,3,-9,20*
COc1ccc(NC(=O)N[C@@H](CCSC)C(=O)O)cc1OC,-5,6,-6,3,19*
O=C(O)C1CCC(N2C(=O)c3cccc([N+](=O)[O-])c3C2=O)CC1 (stereo unspecified),0,-6,0,-3,-1
C(=N\Nc1nc(-c2ccccc2)cs1)/c1ccco1,·,-4,·,-1,·
CCOC(=O)C1Nc2ccccc2C2C(O)C(O)CC12 (stereo unspecified),26*,1,-3,0,7
Cc1cc(SCC(=O)OCC(=O)N(C)C2CCS(=O)(=O)C2)c(C)cc1Br (stereo unspecified),-54,-6,6,6,19*
CCOC(=O)SC1=N/C(=C\c2ccc(N(C)C)cc2)C(=O)S1,5,-5,2,·,-14
COc1ccc(/C=C2\SC(=S)N(C(Cc3ccccc3)C(=O)O)C2=O)cc1 (stereo unspecified),-3,7,-3,-26,4
Cc1ccc(S(=O)(=O)Nc2ccc(C(N)=O)cc2)cc1[N+](=O)[O-],0,14,2,10,5
Cc1nnc(NC(=O)CSc2nnc(CCNC(=O)c3ccccc3F)n2C)s1,42*,7,0,-6,-14
O=C(O)[C@@H]1[C@@H](CO)[C@@H]2Cn3c(ccc(-c4ccccc4F)c3=O)[C@@H]2N1Cc1ccccc1,2,·,-1,-10,19*
CC(C)CC#Cc1ccc2c(c1)O[C@H](CN(C)C(=O)Nc1ccccc1F)[C@@H](C)CN([C@H](C)CO)S2(=O)=O,2,·,-6,-3,7
CSC1=C(C#N)C(c2ccc(C)s2)CC(=O)N1 (stereo unspecified),·,1,·,·,·
CCOC(=O)N1CCC(C(=O)Nc2ccc(OCC)cc2)CC1,-2,·,3,-5,2
C[C@H]1CN([C@@H](C)CO)C(=O)Cc2cc(NS(=O)(=O)c3ccc(Cl)cc3)ccc2O[C@@H]1CN(C)Cc1ccc(Oc2ccccc2)cc1,2,·,16,16,17*
O=C(Nc1ccccc1)/C(=C/c1ccccc1)NC(=O)c1ccco1,-1,-7,3,5,-3
C[C@@H]1CCCCO[C@@H](CN(C)S(=O)(=O)c2ccc(F)cc2)[C@H](C)CN([C@@H](C)CO)C(=O)c2cc(NC(=O)Nc3ccc4c(c3)OCO4)ccc2O1,1,·,-1,-2,21*
CCN1[C@@H]2c3ccc(-c4ccccc4)c(=O)n3C[C@@H]2[C@@H](CO)[C@@H]1C(=O)NCC(F)(F)F,0,·,37*,·,-4
COc1ccc(OCC(=O)Nc2ccc(C(=O)Nc3ccccc3C(=O)O)cc2)cc1,-9,4,4,-2,23*
CCOc1ccc(CNC(=O)CS(=O)(=O)Cc2nc(-c3ccc(OC)cc3)oc2C)cc1,48*,·,3,4,-3
Cc1cccc(CS(=O)(=O)c2nnc([C@H](Cc3ccccc3)NC(=O)OC(C)(C)C)o2)c1,·,6,·,·,·
CCC(NC(=O)NCc1ccccc1)(C(F)(F)F)C(F)(F)F,3,-14,3,4,30*
COCC#Cc1cnc2c(c1)C(=O)N([C@H](C)CO)C[C@H](C)[C@@H](CN(C)C(=O)c1cccnc1)O2,-2,·,-3,-30,-5
COc1ccccc1C1CC(=O)Oc2cc(C)c(Br)c(C)c21 (stereo unspecified),-1,-3,-4,-2,35*
Cc1ccc(S(=O)(=O)N(C)C[C@H]2Oc3ccc(NC(=O)Nc4cccc5ccccc45)cc3CC(=O)N([C@@H](C)CO)C[C@H]2C)cc1,2,·,0,20,19*
SMILES,AF4-AF9 inh,PDI turbidity,ERp5 block,FN deposition inh,SIRT5 inh
O=C(O)C1=C2C(=O)Nc3cccc(c32)C2(C1)C(=O)Nc1ccccc12 (stereo unspecified),2,-4,-26,7,35*
C[C@H](CO)N1C[C@H](C)[C@@H](CN(C)C)OCc2ccccc2-c2c(n(C)c3ccccc23)C1=O,-3,·,-5,1,-3
CCOC(=O)Cc1csc(NC(=O)CCc2ccccc2)n1,-1,-3,4,2,2
CC1CCN(CC(=O)Nc2ccccc2C(=O)c2ccccc2)CC1,1,-4,3,·,0
COc1cc2cc(C)c(SCC(=O)N3CCN(C(=O)c4ccco4)CC3)nc2cc1OC,-34,8,2,1,-1
O=C(NCc1ccc(F)cc1)C(c1ccco1)N(C(=O)c1csnn1)C1CC1 (stereo unspecified),0,2,2,2,-2
C[C@@H]1CN([C@H](C)CO)C(=O)Cc2cc(NC(=O)c3ccncc3)ccc2O[C@H]1CN(C)S(=O)(=O)c1cn(C)cn1,-2,·,77*,·,-4
S=C(NC1CCCCC1)N1CCC(C2C=NC=N2)CC1 (stereo unspecified),-1,0,2,-5,0
Cn1nnnc1Sc1ncnc2scc(-c3cccc(S(C)(=O)=O)c3)c12,-2,-1,2,7,·
O=C(CC(=O)c1cc(Cl)ccc1O)c1ccccc1,-8,1,-7,·,-3
C[C@H]1CN([C@@H](C)CO)C(=O)c2cc(NS(=O)(=O)c3ccccc3)ccc2O[C@H]1CN(C)CC1CCCCC1,-3,·,4,·,15
COc1ccc2c3c(n(C)c2c1)[C@@H](CO)NCC31CN(Cc2cc(-c3ccccc3)on2)C1,5,·,-9,·,·
O=C(Cn1nc(CNc2ccc(Br)cc2)[n+]2c1CCCCC2)c1ccc([N+](=O)[O-])cc1,28*,2,·,1,-4
COc1ccc2ccccc2c1C1CC(=O)N2CN(C3CCCCC3)CSC2=C1C#N (stereo unspecified),-8,·,9,9,17*
NS(=O)(=O)c1ccc(CCNC(=O)CNC(=O)c2ccc(Br)o2)cc1,·,4,·,·,·
C#CCOCCOCCOCCNc1nc(N2CCN(C(=O)[C@H]([C@@H](C)CC)n3cc([C@@H](N)Cc4ccc(O)cc4)nn3)CC2)nc(N2CCN(C(=O)[C@H]([C@@H](C)CC)n3cc([C@@H](N)Cc4ccc(O)cc4)nn3)CC2)n1,14,16,6,2,·
COc1ccc2nc(/C=N/NC(=O)[C@@H]3CCCN3C(=O)OC(C)(C)C)ccc2c1,·,-1,-1,-1,-17
O=c1[nH][nH]c2c(N=Cc3ccccc3O)ccc(F)c12,·,-5,2,·,29*
